{"source": "ChEMBL document CHEMBL5715946", "about": "(Chem Biol, 2010)", "key": {"H9c2": {"test_system": "H9c2", "assay": "Effect on protein oxidation in rat H9c2 cells at 10 uM incubated for 24 hrs under serum-free medium by Western blot analysis", "type": "functional, cell-based"}, "[1]": {"biological_target": "Macrophage migration inhibitory factor (Rattus norvegicus) (UniProt P30904)", "sequence (P30904 2-115 limits assumed)": "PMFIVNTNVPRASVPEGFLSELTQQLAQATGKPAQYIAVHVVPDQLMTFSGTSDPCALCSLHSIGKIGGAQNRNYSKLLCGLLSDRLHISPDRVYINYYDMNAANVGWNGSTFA", "assay": "Induction of MIF-stimulated ARE activity in rat H9c2 cells assessed as increase in GST Ya expression at 3 uM incubated for 24 hrs by RT-qPCR analysis", "type": "cell-based"}, "[2]": {"test_system": "Antioxidant response element", "assay": "Induction of ARE activity in serum-deprived neonatal Wistar rat cardiomyocytes assessed as increase in HO-1 mRNA level up to 3 uM measured after 24 hrs by RT-qPCR analysis", "type": "cell-based", "conditions": "Cardiomyocyte", "outline": "(§1)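 Neonatal rat cardiomyocytes exposed to samples or vehicle in M-199 with 1% penicillin-streptomycin, no serum, for 24 hr. GST Ya and HO-1 mRNA measured by real-time qPCR (mean ± SD, n = 3); protein by western blot with β-actin as control.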"}, "[3]": {"test_system": "Antioxidant response element", "assay": "Induction of ARE-mediated GST Ya mRNA expression in MIF siRNA transfected rat H9c2 cells at 3 uM measured after 24 hrs in presence of rat MIF by RT-qPCR analysis", "type": "cell-based", "outline": "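H9c2 cells transfected with MIF siRNA or control siRNA (100 nM, Oligofectamine), then treated with 3 μM compound with or without 0.8 μM rMIF for 24 hr. GST Ya and HO-1 mRNA by real-time qPCR; mean ± SD, n = 3. MIF effect on drug efficacy tested by Aspin-Welch test.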"}, "[4]": {"test_system": "Antioxidant response element", "assay": "Induction of ARE activity in serum-deprived neonatal Wistar rat cardiomyocytes assessed as increase in GST Ya expression up to 400 nM measured after 24 hrs by Western blot analysis", "type": "cell-based", "conditions": "Cardiomyocyte", "outline": "as §1"}, "[5]": {"assay": "Upregulation of 3-methylcholanthrene-inducible truncated UDP-glucuronosyl transferase gene expression in serum-deprived neonatal Wistar rat cardiomyocyte at 0.37 uM incubated for 21 hrs by microarray analysis relative to control", "type": "functional, Cardiac muscle cell", "outline": "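Primary neonatal rat cardiomyocytes cultured with or without 0.37 μM compound in serum-free medium for 21 hr. Total RNA profiled on the rat genome U34A GeneChip array (about 7000 known genes).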"}, "[6]": {"biological_target": "T1, Glutathione S-transferase alpha-1 (Rattus norvegicus) (UniProt P00502)", "T1 sequence (whole entry)": "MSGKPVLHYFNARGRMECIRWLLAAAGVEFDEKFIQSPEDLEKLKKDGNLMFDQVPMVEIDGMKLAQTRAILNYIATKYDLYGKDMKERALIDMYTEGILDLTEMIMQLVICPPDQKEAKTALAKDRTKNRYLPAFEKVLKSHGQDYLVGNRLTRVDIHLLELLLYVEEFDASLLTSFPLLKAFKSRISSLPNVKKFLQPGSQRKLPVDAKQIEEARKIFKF", "assay": "Binding affinity to rat N-terminal 6His-tagged truncated GST Ya expressed in Escherichia coli BL21 (DE3) at 400 nM incubated for 6 hrs using labelled compound by scintillation proximity assay", "outline": "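Scintillation proximity assay: 6His-tagged protein (hMIF, rat GST Ya or rat VILIP3) captured on copper His-tag SPA beads with [3H]-BTZO-1; emitted light counted on a microplate scintillation counter. Mean of n = 2.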"}}, "note": "Activity calls are given as the source filed them. The calls are words filed in the database; no cut-off is given here.", "data": [{"smiles": "O=c1nc(-c2ccccn2)sc2ccccc12", "note": "[BTZO-1]", "values": [{"measurement": "Activity", "setting": "H9c2", "result": "inactive"}, {"measurement": "Activity", "setting": "[1]", "result": "Active"}, {"measurement": "Activity", "setting": "[2]", "result": "Active"}, {"measurement": "Activity", "setting": "[3]", "result": "Active"}, {"measurement": "Activity", "setting": "[4]", "result": "Active"}, {"measurement": "fold change (FC)", "setting": "[5]", "result": 2.2}, {"measurement": "Activity", "setting": "[6]", "result": "inactive"}]}]}
